From ChEMBL document CHEMBL4651341, “The discovery of a novel series of compounds with single-dose efficacy against juvenile and adult Schistosoma species” (PLoS Negl Trop Dis, 2021)
Blank lines part the entries; values can stand above or below the compound they belong to.

Legend:
Schistosoma mansoni [1] = assay: Concentration required to kill 50% of 21 day old worms 5 days after drug treatment.; assay type: functional, organism-based; conditions: Puerto Rican, 120 h
Summary of the method: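 Juvenile S. mansoni (Puerto Rican strain) were perfused from CD1 mice 3 weeks post-infection and washed. They were cultured 6–8 per well in 200 µL DMEM with 2 mM glutamine, penicillin/streptomycin and 10% FCS at 37 °C, 5% CO2. Viability of individual worms was scored on day 5 after dosing (120 h).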

Schistosoma mansoni [2] = assay: Concentration required to kill 50% of 42 day old worms 5 days after drug treatment.; assay type: functional, organism-based; conditions: Puerto Rican, 120 h
Summary of the method: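 Adult S. mansoni were perfused from CD1 mice 6 weeks post-infection and washed. They were cultured 3 pairs per well in 1 mL DMEM with 2 mM glutamine, penicillin/streptomycin and 10% FCS […] at 37 °C, 5% CO2. Viability of individual worms was scored on day 5 (120 h).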

[3] = Mean volume of distribution at steady state in Swiss albino male mice at 1 mg/kg per compound (administered iv in a mixture of 5 compounds to 3 mice) assessed by LCMS/MS.; assay type: ADME, organism-based; conditions: mouse, in vivo, read-out: Volume
Summary of the method: (§1)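 Male Swiss albino mice (~30 g), 3 per experiment, mostly dosed as mixtures of 5 compounds iv via the lateral tail vein. Vehicle: 10% DMSO/90% 50 mM Na2HPO4 with 0.5% Tween-80. Plasma stored at −20 °C and quantified by LC-MS after acetonitrile precipitation.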

[4] = Mean oral bioavailability in Swiss albino male mice at […] per compound (administered in a mixture of 5 compounds to 3 mice) assessed by LCMS/MS.; further: dose 2.5 mg/kg; assay type: ADME, organism-based; conditions: male, Swiss albino, mouse, in vivo, read-out: Bioavailability
[5] = Mean half-life in Swiss albino male mice at 1 mg/kg per compound (administered iv in a mixture of 5 compounds to 3 mice) assessed by LCMS/MS.; assay type: ADME, organism-based; conditions: mouse, in vivo; summary of the method: as §1
[6] = Mean observed clearance in Swiss albino male mice at 1 mg/kg per compound (administered iv in a mixture of 5 compounds to 3 mice) assessed by LCMS/MS.; assay type: ADME, organism-based; conditions: male, Swiss albino, mouse, in vivo, read-out: Clearance (converted)
Summary of the method: as §1, with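 “Tween-80. Blood sampled at 5, 15, 30 min and 1, 2, 4, 8, 24 h.” for “Tween-80.”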

[7] = Mean AUC inf in Swiss albino male mice at 1 mg/kg per compound (administered iv in a mixture of 5 compounds to 3 mice) assessed by LCMS/MS.; assay type: ADME, organism-based; conditions: male, Swiss albino, mouse, in vivo
Summary of the method: as §1, with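 “Tween-80. Blood sampled at 5, 15, 30 min and 1, 2, 4, 8, 24 h.” for “Tween-80.”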

[8] = Mean plasma concentration at 24h in Swiss albino male mice at […] per compound (administered orally in a mixture of 5 compounds to 3 mice) assessed by LCMS/MS.; assay type: ADME, organism-based; conditions: mouse, po
[9] = Mean time to peak plasma concentration in Swiss albino male mice at […] per compound (administered orally in a mixture of 5 compounds to 3 mice) assessed by LCMS/MS.; assay type: ADME, organism-based; conditions: mouse, po
[10] = Mean plasma concentration at 4h in Swiss albino male mice at […] per compound (administered orally in a mixture of 5 compounds to 3 mice) assessed by LCMS/MS.; assay type: ADME, organism-based; conditions: mouse, po
[11] = Concentration required to kill 50% HepG2 cells as detected by MTT staining; assay type: toxicity, cell-based; conditions: homo sapiens, read-out: TC50 (the source's name)

SMILES: COc1ccc(-c2cnc3cnc(-c4cnn(CCN5CCOCC5)c4)cn23)c(C)c1
EC50 (Schistosoma mansoni [1]): > 25 µM

SMILES: COc1ccc(-c2nnc3ccc(-c4cnc5[nH]ncc5c4)cn23)cc1OC
EC50 (Schistosoma mansoni [1]): > 25 µM

SMILES: COc1ccc(-c2nnc3ccc(-c4cnn(CCN5CCOCC5)c4)cn23)cc1OC
EC50 (Schistosoma mansoni [1]): > 25 µM

SMILES: Fc1ccc(-c2cn3c(-c4ccc5[nH]ncc5c4F)c(C(F)(F)F)nc3cn2)cc1Br
EC50 (Schistosoma mansoni [2]): 47.9 nM
EC50 (Schistosoma mansoni [1]): 0.0344 µM

SMILES: COc1cc(-c2nnc3ccc(-c4cccc(C(C)C)c4)cn23)ccn1
EC50 (Schistosoma mansoni [1]): > 25 µM

SMILES: Oc1ccc(-c2cnc3cnc(-c4cccc(C(F)(F)F)c4F)cn23)cc1
EC50 (Schistosoma mansoni [1]): > 25 µM

SMILES: Cn1nccc1-c1cn2c(-c3ccc(O)cc3)cnc2cn1
EC50 (Schistosoma mansoni [1]): > 25 µM

SMILES: CC(=O)c1cccc(-c2cn3c(-c4ccc(O)cc4)cnc3cn2)c1F
EC50 (Schistosoma mansoni [1]): > 25 µM

SMILES: Cc1ccc(-c2nnc3ccc(-c4cccc(OC(C)C)c4)cn23)cn1
EC50 (Schistosoma mansoni [1]): > 25 µM

SMILES: COc1ccc(-c2nnc3ccc(-c4ccc5c(c4)OCCO5)cn23)cc1OC
EC50 (Schistosoma mansoni [1]): > 25 µM

SMILES: CC(C)c1cccc(-c2ccc3nnc(-c4cnn(C)c4)n3c2)c1
EC50 (Schistosoma mansoni [1]): > 25 µM

SMILES: CS(=O)(=O)Nc1cccc(-c2cn3c(-c4ccc(O)cc4)cnc3cn2)c1
EC50 (Schistosoma mansoni [1]): > 25 µM

SMILES: COc1cccc(-c2ccc3nnc(-c4ccc(OC)c(OC)c4)n3c2)n1
EC50 (Schistosoma mansoni [1]): > 25 µM

SMILES: COc1ccc(-c2cnc3cnc(-c4cccc(C#N)c4)cn23)cc1
EC50 (Schistosoma mansoni [1]): > 25 µM

SMILES: CC(C)Oc1cccc(-c2ccc3nnc(-c4ccnc(C(F)(F)F)c4)n3c2)c1
EC50 (Schistosoma mansoni [1]): > 25 µM

SMILES: CC(C)Oc1cccc(-c2cn3c(-c4ccc(CN)cc4)cnc3cn2)c1
EC50 (Schistosoma mansoni [1]): 24.2 µM

SMILES: COc1cc(O)ccc1-c1c(C(C)C)nc2cnc(-c3cccc(C(F)(F)F)c3)cn12
EC50 (Schistosoma mansoni [2]): 918 nM
EC50 (Schistosoma mansoni [1]): 1.05 µM

SMILES: Cn1ncc2cc(-c3cn4c(-c5ccc(O)cc5)cnc4cn3)ccc21
EC50 (Schistosoma mansoni [1]): 21.4 µM

SMILES: CC(C)c1cccc(-c2ccc3nnc(-c4cccnc4)n3c2)c1
EC50 (Schistosoma mansoni [1]): > 25 µM

Vd [3]: 4.45 L/kg
bioavailability [4]: 135%
half-life [5]: 169 min
clearance [6]: 31.5 mL/min/kg
AUC(0-inf) [7]: 270 ng·h/mL
concentration at 24 h [8]: 6.53 ng/mL
Tmax [9]: 40.2 min
concentration at 4 h [10]: 131 ng/mL
SMILES: Fc1ccc(-c2cn3c(-c4ccc5[nH]ncc5c4F)c(C(F)(F)F)nc3cn2)cc1C1CC1
CC50 [11]: 10.5 µM
EC50 (Schistosoma mansoni [2]): 12 nM
EC50 (Schistosoma mansoni [1]): 0.0193 µM

SMILES: CN(C)S(=O)(=O)c1cccc(-c2cn3c(-c4ccc(O)cc4)cnc3cn2)c1
EC50 (Schistosoma mansoni [1]): > 25 µM

SMILES: CC(C)c1cccc(-c2ccc3nnc(-c4ccc5cn[nH]c5c4)n3c2)c1
EC50 (Schistosoma mansoni [1]): > 25 µM

SMILES: COc1ccc(-c2nnc3ccc(-c4ccc(F)cc4)cn23)cc1OC
EC50 (Schistosoma mansoni [1]): > 25 µM

SMILES: Cc1nnc2ccc(-c3cccc(C(C)C)c3)cn12
EC50 (Schistosoma mansoni [1]): > 25 µM

SMILES: COc1ccc(-c2cnc3cnc(-c4cccc(S(=O)(=O)N5CCOCC5)c4)cn23)cc1
EC50 (Schistosoma mansoni [1]): > 25 µM

SMILES: CC(C)c1cccc(-c2ccc3nnc(-c4ccnn4C)n3c2)c1
EC50 (Schistosoma mansoni [1]): > 25 µM

SMILES: Oc1ccc(-c2cnc3cnc(-c4ccc5cn[nH]c5c4)cn23)cc1
EC50 (Schistosoma mansoni [1]): 25 µM

SMILES: COc1cccc(-c2cnc3cnc(-c4cccc(OC(C)C)c4)cn23)n1
EC50 (Schistosoma mansoni [1]): > 25 µM

SMILES: COc1cccc(OC)c1-c1nnc2ccc(-c3cccc(OC(C)C)c3)cn12
EC50 (Schistosoma mansoni [1]): > 25 µM

SMILES: CNC(=O)c1cccc(-c2cn3c(-c4ccc(OC)cc4)cnc3cn2)c1
EC50 (Schistosoma mansoni [1]): > 25 µM

SMILES: COc1ccc(-c2nnc3ccc(-c4ccc5[nH]ncc5c4)cn23)cc1OC
EC50 (Schistosoma mansoni [1]): > 25 µM
